RAM inhibit = yeast RAM network inhibition; S. cerevisiae dse1pr::URA3 reporter, 5-FOA growth OD615, 2 d; analog-sensitive cbk1-as2 kinase mutant strain; inhibition, % at 50 µM; hit rate 1.8% among 190,000; AID 868;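 active = inhibition above a set limit, 3 SD over mean compound inhibition, cut at about 8.4% in these data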;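 note: 0% = DMSO-only wells with no growth and 100% = 10 µM 1-NA-PP1 full growth; inhibition rescues growth on 5-FOA so higher OD means more RAM inhibition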
Yeast lifespan up = extends the lifespan of yeast; inhibition of the nicotinamide effect, % at 10 µM; S. cerevisiae growth with nicotinamide, OD615; deaD strain in restrictive glucose medium; AID 775; hit rate 0.68% among 130,000;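 active = inhibition above a set limit, placed 3 SD over the median of all compounds, cut at about 26% in these data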;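 note: 0% = nicotinamide-treated wells and 100% = cells grown without nicotinamide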
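assay system = DeaD-strain S. cerevisiae | measured by = absorbance at 615 nm | probe or stimulus = nicotinamide 1.5 mM | buffer or medium = CSMM-D glucose medium, restrictive | times = 48 h at 30 °C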
Yeast growth inh = reduces growth of yeast BB579 in restrictive medium | S. cerevisiae BB579 growth, OD615, 48 h | inhibition, % at 10 µM | hit rate 0.51% among 140,000;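 active = inhibition above a set limit, 3 SD over the mean compound inhibition, cut at about 44% in these data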
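Test system: S. cerevisiae DeaD strain BB579 yeast; Medium: restrictive CSMM-D medium; Compound: one dose, 10 µM compound with 0.25% DMSO; Incubation: 4 h cell preincubation, 48 h compound exposure, 30 °C humidified; Signal: OD at 615 nm; Benchmarks: amphotericin B at 10 µg/mL as positive control.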
WT yeast gro inh = growth inhibition of WT yeast, mitochondrial fusion screen; mitochondrial fusion phenotypic screen, WT strain; AID 1362; hit rate 2.1% among 190,000; inhibition, % at 10 µM; in the data active = inhibition above about 58%; tested in S. cerevisiae
Active calls of the source: *. Only some compounds are listed: those with a hit (about 4.3% of all), similar ones and a draw of the others.

What do the screens show for `CCOC(=O)n1c(=O)n(Cc2c(Cl)cccc2Cl)c2ccccc21`?
RAM inhibit: 5; Yeast lifespan up: -27; Yeast growth inh: -24; WT yeast gro inh: 2

What do the screens show for `Cc1nc(NC(=O)/C=C/c2ccccc2)sc1C(=O)Nc1ccc(Cl)cc1`?
RAM inhibit: 8; Yeast lifespan up: -1; Yeast growth inh: -47; WT yeast gro inh: 13

What do the screens show for `C=CCSC1=N/C(=C\c2ccc3c(c2)OCO3)C(=O)S1`?
RAM inhibit: 7; Yeast lifespan up: -6; Yeast growth inh: -25; WT yeast gro inh: -1

How did Cc1ccc2nc(Cl)c(/C=N/NC(=O)c3ccccc3O)cc2c1 do in these assays?
RAM inhibit: 3; Yeast lifespan up: 1; Yeast growth inh: -7; WT yeast gro inh: 62*

How did COc1c(Cl)cc(-c2noc(C)c2C(=O)NC(C)C)cc1Cl do in these assays?
RAM inhibit: 3; Yeast lifespan up: 3; Yeast growth inh: -30; WT yeast gro inh: 13

How did Cc1ccc[n+](C(C)C(=O)Nc2ccc(C)c([N+](=O)[O-])c2)c1 (centres undefined) do in these assays?
RAM inhibit: 1; Yeast lifespan up: -1; Yeast growth inh: 20; WT yeast gro inh: -3

How did CCNC(=S)N1CCN(c2ccc([N+](=O)[O-])cc2)CC1 do in these assays?
RAM inhibit: 0; Yeast lifespan up: -15; Yeast growth inh: 15; WT yeast gro inh: -5

How did COC(=O)CSc1nnnn1-c1ccccc1 do in these assays?
RAM inhibit: -1; Yeast lifespan up: -11; Yeast growth inh: -49; WT yeast gro inh: -4

Results for O=C(Nc1ccc(NC(=S)NC(=O)c2ccccc2F)cc1)c1cccs1 ?
RAM inhibit: 5; WT yeast gro inh: 63*

What do the screens show for `O=C(Oc1ccc2cc(Br)ccc2c1)N1CCCCCC1`?
RAM inhibit: 1; Yeast lifespan up: -1; Yeast growth inh: -47; WT yeast gro inh: 68*

Results for O=C(/C=C/c1ccc(Cl)cc1)NC(=S)NN1CCCCC1c1cccnc1 (centres undefined) ?
RAM inhibit: -1; Yeast lifespan up: -4; Yeast growth inh: -25; WT yeast gro inh: 66*

What do the screens show for `Cc1ccc(S(=O)(=O)c2c(C)nn(C(C)(C)C)c2OC(=O)C2CCCC2)cc1`?
RAM inhibit: 7; Yeast lifespan up: -8; Yeast growth inh: -42; WT yeast gro inh: 72*

How did COc1ccc2c(c1)-c1nc(/N=C/c3c(O)ccc4ccccc34)sc1CC2 do in these assays?
RAM inhibit: 1; Yeast lifespan up: 30*; Yeast growth inh: -55; WT yeast gro inh: 15

What do the screens show for `CC(=O)NC(CCS(C)(=O)=O)C(=O)Nc1ccc2c(c1)OCO2` (centres undefined)?
RAM inhibit: 2; Yeast lifespan up: 9; Yeast growth inh: 44*; WT yeast gro inh: 5

What do the screens show for `Cc1ccc(S(=O)(=O)NCCSCc2ccccc2)cc1`?
RAM inhibit: 1; Yeast lifespan up: 1; Yeast growth inh: -37; WT yeast gro inh: 14

Results for COC(=O)CSc1nc(N)c2c3c(sc2n1)CCCC3 ?
RAM inhibit: 2; Yeast lifespan up: -8; Yeast growth inh: -35; WT yeast gro inh: -14

Results for Cc1cc(C2C(C#N)=C(N)Oc3n[nH]c(C)c32)c(C)s1 (centres undefined) ?
RAM inhibit: -1; Yeast lifespan up: 71*; Yeast growth inh: -2; WT yeast gro inh: -3

How did S=c1sc2c(N3CCN(Cc4ccccc4)CC3)ncnc2n1-c1ccccc1 do in these assays?
RAM inhibit: 2; Yeast lifespan up: -3; Yeast growth inh: -20; WT yeast gro inh: 3

What do the screens show for `COc1ccc(/C=N/OCC(=O)Nc2nc3ccccc3s2)cc1`?
RAM inhibit: 0; Yeast lifespan up: -4; Yeast growth inh: -18; WT yeast gro inh: 27

How did O=C(CN1c2ccccc2Sc2ccccc21)NNC(=S)Nc1ccc(Cl)cc1Cl do in these assays?
RAM inhibit: 11*; Yeast lifespan up: 13; Yeast growth inh: -23; WT yeast gro inh: 42

What do the screens show for `CCOc1cc(CNCc2ccncc2)cc(Br)c1OCc1ccccc1F`?
RAM inhibit: 1; Yeast lifespan up: -20; Yeast growth inh: 1; WT yeast gro inh: 2

What do the screens show for `COc1ccc(CN2C(=O)CC(C(=O)NCCc3ccc(S(N)(=O)=O)cc3)SC2=Nc2ccccc2)cc1` (centres undefined)?
RAM inhibit: 4; WT yeast gro inh: -5

Results for COc1ccc(-c2nc(C#N)c(N3CCc4ccccc4C3)o2)cc1OC ?
RAM inhibit: 2; Yeast lifespan up: -8; Yeast growth inh: -25; WT yeast gro inh: 5

How did Cc1ccc2c(c1)c1c(n2CC(O)Cn2nc(C)c(Br)c2C)CCCC1 (centres undefined) do in these assays?
RAM inhibit: 0; Yeast lifespan up: -11; Yeast growth inh: -26; WT yeast gro inh: 76*

Results for Cc1cc(C)nc(SCC(=O)Nc2nc(-c3ccccc3)c(-c3ccccc3)o2)n1 ?
RAM inhibit: 5; Yeast lifespan up: -2; Yeast growth inh: -20; WT yeast gro inh: 54

Bioassay records from PubChem.
